# Screening results as filed in PubChem BioAssay.
# Most compounds without a hit are left out; they make up all but 3% or so of the library.
# CendR NRP1 mod: NRP-1/CendR interaction modulation. FAM-RPARPAR peptide binding to NRP-1, fluorescence polarization. inhibition, % at 25 µM. O14786. 0.85% of 360,000 active;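 active means inhibition or corrected inhibition above about 18%, plus a signal ratio from 0.5 to 1.5, limit read from the data, passing the limit was not always enough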
# Tn7 DDE FP: disrupts Tn7 cyclic peptide binding to fibrin D-Dimer-E complex | P02675 | FP displacement of FITC-Tn7 peptide from fibrin DD(E); 0% = median of compound wells per plate | inhibition, % at 8.3 µM | 0.13% of 370,000 active;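 active means inhibition above the mean of compounds falling within the control limits plus 3 SD of them, cut at about 14% in these data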;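 further: 0% = plate median of compound wells and 100% = 10 µM Aha-Tn7 peptide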
#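 Assay system: human fibrin DD(E) protein / Input: 2 µM fibrin DD(E) / Benchmarks: high control of 10 µM Aha-Tn7 peptide / Measured by: fluorescence polarization of the labelled Tn7 tracer / Medium: Tris buffer with calcium and detergent, pH 7.8 / Timing: 10 min compound pre-incubation, 3 h probe incubation at room temperature / Repeats: one replicate per compound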
# PLC-beta3 inh: PLC-beta3 (human) inhibition, primary screen. 0.18% of 370,000 active. Purified PLC-beta3, fluorogenic substrate, fluorescence. inhibition, % at 12.2 µM. Q01970. AID 720704;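 further: 0% = median of compound wells on plate and 100% = full blocker control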
# Tn6 DDE FP: inhibitors of Tn6 peptide binding to human fibrin DD(E); AID 720509; 0.21% of 370,000 active; inhibition, % at 8.3 µM; Fibrin DD(E) TRITC-Tn6 fluorescence polarization displacement;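 active means inhibition above a per-campaign cutoff: mean of compounds within control limits plus 3 SD, cut at about 15% in these data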;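 further: 0% = median of all compound wells on the plate and 100% = blocking peptide control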
# PLC-gamma1 inh: blocks human PLC-gamma1 enzyme activity; P19174; purified PLC-gamma1, fluorogenic substrate, fluorescence; inhibition, % at 12.2 µM; 0.84% of 370,000 active; in the data active means inhibition above about 9.5%
# KLK7 zymogen act: activators of human kallikrein-7 zymogen; P49862; purified proKLK7, EDANS-DABCYL substrate fluorescence; 100% is mature enzyme control, 0% vehicle; AID 652039; activation, % at 7 µM; 0.9% of 370,000 active;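 active means activation above the mean of all tested compounds plus 3 SD, computed per campaign excluding outliers beyond control limits, cut at about 13% in these data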
# PLCg1 ctr: PLC-gamma1 inhibition, counter-screen for PLC-beta3 hits; shares compounds with PLC-gamma1 inh; purified PLC-gamma1, fluorogenic substrate, fluorescence; inhibition, % at 12.3 µM; 3.1% of 3,300 active; in the data active means inhibition above about 9.5%
# PLCb3 confirm: confirmation of human PLC-beta3 inhibitors; shares compounds with PLC-gamma1 inh; inhibition, % at 12.3 µM; 1% of 3,300 active; purified PLC-beta3, fluorogenic substrate fluorescence
# * marks the source's active call; other numbers are inactive results; i = inactive; / = no result shown. Unless noted, no stated cut-off is given here; in the data, active means inhibition above about 11%; inactive means the rest.
SMILES,CendR NRP1 mod,Tn7 DDE FP,PLC-beta3 inh,Tn6 DDE FP,PLC-gamma1 inh,KLK7 zymogen act,PLCg1 ctr,PLCb3 confirm
O=C(COC(=O)COc1ccccc1[N+](=O)[O-])NCc1ccc2c(c1)OCO2,11,-10,8,0,13*,-1,-5,0
C(=C\c1ccccn1)/c1ccccn1,8,-1,-2,-1,8,0,/,/
Cc1ccc(CN2CCN(/N=C/c3sccc3C)CC2)c(C)c1,0,-1,7,3,11*,0,0,0
CCOc1ccc(C(=O)c2cc([N+](=O)[O-])ccc2Cl)cc1,13,3,15*,-6,13*,-1,-6,-3
Clc1ccc(C2CSc3c4ncnc-4ncn32)cc1 (configuration not stated),4,10,3,3,11*,1,-8,-1
O=C(C[n+]1cc(-c2ccc(F)cc2)n2c1CCC2)Nc1nc(-c2ccc(F)cc2)cs1,1,0,8,-3,12*,0,0,-35
COc1cc(NC(=O)NS(=O)(=O)c2ccc(C)cc2)cc(OC)c1,-6,-9,-5,-14,-2,0,/,/
CCOc1ccccc1Nc1nc(N)nc(CSc2nccc(C)n2)n1,7,-1,0,-2,-2,0,/,/
CCCCNC(=O)C[C@H]1C[C@@]2(C(=O)OC)C(=C[C@H](C(C)(C)C)O[C@@H]2C)N(Cc2cccc3ccccc23)C1=O,/,6,7,-5,4,0,/,/
CCOC(=O)CSc1nc2c(sc3ccccc32)c(=O)n1CCCN1CCOCC1,9,7,-2,7,1,0,/,/
O=C(c1ccc(F)c(F)c1)N1CCC(Oc2cccnc2)CC1,/,-2,0,-4,0,1,/,/
C=CCN1C(=O)[C@@H](CC(=O)N2CCSCC2)[C@]2(C(=O)OCC)CCCCC/C=C/12,/,-5,1,9,-1,0,/,/
CCc1ccc2[nH]c(C)c(CN3CCCCCC3)c(=O)c2c1,2,5,2,-4,0,-1,/,/
O=S1(=O)C[C@@H](N2CC[C@@H](O)C2)[C@H](COCc2ccccc2)N1,-2,2,10,-4,10*,1,-1,-1
COCCCNC(=O)C[C@H]1C[C@@]2(C(=O)OC)C(=C[C@H](C(C)C)O[C@@H]2C2CC2)N(CCc2ccc(OC)c(OC)c2)C1=O,/,3,2,-1,6,0,/,/
O=C1NC[C@@H](CCCCN2CCN(CC3CCCCC3)C(=O)C2=O)N(Cc2ccccc2)C1=O,-4,-3,2,9,-3,1,/,/
Clc1ccc(OCCOCCN2CCCCC2)c(Br)c1,10,-5,5,-1,11*,0,-8,1
COc1ccc(C(CNC(=O)c2cc3ccccc3o2)N2CCCC2)cc1 (configuration not stated),-1,-1,-12,-8,11*,0,-8,-4
CCN(CC)CCCNC(=O)c1cc2c(-c3cccc(OC)c3)nn(C)c2s1,5,-11,-207,2,-136,11,/,/
Oc1ccccc1-c1nc2c3ccccc3c3ccccc3c2[nH]1,-1,1,i,-32,i,-27,/,/
CCNC(=S)NCCN1CCOCC1,-6,-8,12*,5,9,0,-5,0
CC(C)[C@@H](C)/C=C/[C@@H](C)[C@H]1CC[C@@H]2[C@]1(C)CCC1[C@]23C=C[C@]2(C[C@@H](O)CC[C@]12C)N(c1ccc(Br)cn1)O3 (some centres not stated),/,1,-6,-4,9.9*,1,-1,1
COc1nc(OC)nc(N2CCC(C(=O)N(C)Cc3ccco3)CC2)n1,/,2,-1,7,2,1,/,/
CCOc1ccc(CCNC(=O)c2cc3sccc3n2CC)cc1OC,/,4,0,3,1,0,/,/
CCN(CC)CCCNC(=O)c1cc2c(=O)n(CC)c3ccccc3c2s1,7,-4,-95,8,-65,12,/,/
SMILES,CendR NRP1 mod,Tn7 DDE FP,PLC-beta3 inh,Tn6 DDE FP,PLC-gamma1 inh,KLK7 zymogen act,PLCg1 ctr,PLCb3 confirm
CC(=O)Nc1ccc(N2CC(C)(C)C2=O)cc1,-14,-3,5,4,13*,-1,-3,1
O=C(CCN1CCN(c2ccccc2F)CC1)Nc1ccccc1F,3,1,6,8,11*,0,-3,-1
CC(C)CCNC(=O)Cn1c(=O)oc2cc(S(=O)(=O)N3CCc4ccccc43)ccc21,14,2,12*,-6,4,0,-4,-1
Cc1nc2ccc(S(=O)(=O)N3CCCCC3)cc2s1,6,-3,-3,-4,1,0,/,/
N/C(CSc1ncccc1C(F)(F)F)=N\O,4,-3,-2,0,9.8*,1,1,4
Cc1nc2c3cc(F)ccc3n(CCN3CCCCC3)c2s1,8,3,-10,-9,9.7*,0,-6,0
CC12CCC(C/C1=N/O)C2(C)C (configuration not stated),-6,-6,-2,-5,10*,-1,-4,1
CCOC(=O)c1sc(NC(=O)CC)nc1C,10,-1,5,4,3,0,/,/
CCOC(=O)[C@]12CCCC=C1N(CCCOC)C(=O)[C@@H]2CC(=O)N1CCCCC1,/,1,2,-4,-1,0,/,/
COc1c(C)cc(C(=O)C2CCCN(C(=O)/C=C/c3ccccn3)C2)cc1C (configuration not stated),0,-4,11*,-10,11*,0,-4,-5
COc1ccc(COC[C@H](C)N2C[C@@H](C)[C@H](CN(C)S(=O)(=O)c3ccc(F)cc3)OCCCC[C@H](C)Oc3ccc(NC(=O)Nc4ccccc4)cc3C2=O)cc1,/,-1,-3,-8,-1,/,/,/
O=C(COC(=O)c1ccc(O)cc1O)NC12CC3CC(CC(C3)C1)C2,4,-5,-1,-1,7,0,/,/
CCn1cc(Br)c(C(=O)NCc2ccco2)n1,-6,-2,9,1,10*,0,-7,-3
CN(C)S(=O)(=O)c1ccc(C(=O)N2CCCC2c2nc3ccccc3s2)cc1 (configuration not stated),22,-1,11*,-2,8,0,6,4
C=CC[C@H]1c2ccccc2[C@H]2N3N=Cc4ccccc4[C@H]3[C@H](CCc3ccccc3)C(=O)N2N1C(=O)c1ccccc1,/,-2,1,-3,0,-2,/,/
CC(=O)Nc1ccc(C(=O)Nc2ccc(S(=O)(=O)N3CCCC3)cc2)cc1,13,1,-1,-1,-1,0,/,/
Cc1ccc(NC(=O)C(OC(=O)c2ccccc2Cl)c2ccccc2)cc1Cl (configuration not stated),-6,-8,5,-1,4,0,/,/
COc1cc(C(C(=O)NCC2CCCO2)N(C(=O)Cn2nnc3ccccc32)c2ccc(OC)c(OC)c2)ccc1O (configuration not stated),7,0,-4,-2,-2,0,/,/
